Results from ChEMBL document CHEMBL4422682, “Synthesis and urease inhibitory potential of benzophenone sulfonamide hybrid in vitro and in silico” (Bioorg Med Chem, 2019).

Columns and labels:
Bacterial urease [1] = molecular target: T1, Bacterial urease (Bacteria, UniProt Q03282+Q03283+Q03284); assay: (§1) Inhibition of bacterial urease using urea as substrate preincubated for 15 mins followed by substrate addition […]; type: protein-complex assay
T1 sequence (Q03282 whole entry): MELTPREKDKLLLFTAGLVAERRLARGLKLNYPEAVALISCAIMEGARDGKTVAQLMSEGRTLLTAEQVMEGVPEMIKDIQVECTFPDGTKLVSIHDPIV
T1 sequence (Q03283 whole entry): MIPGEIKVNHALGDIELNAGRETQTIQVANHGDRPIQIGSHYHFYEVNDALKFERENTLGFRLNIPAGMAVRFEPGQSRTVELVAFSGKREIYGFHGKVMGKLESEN
T1 sequence (Q03284 whole entry): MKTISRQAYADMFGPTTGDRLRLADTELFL
Procedure, shortened: (§2)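 Compounds preincubated with urease (1 U/well) for 15 min at 30 °C. Urea (100 mM, as added) introduced and incubation continued at 30 °C. Ammonia formed was detected by the Weatherburn phenol-hypochlorite method: alkaline reagent (0.5% w/v NaOH, 0.1% NaOCl) and phenol reagent (1% w/v phenol, 0.005% w/v nitroprusside) were added, then 50 min at 30 °C. Absorbance read at 630 nm on a plate reader.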

Bacterial urease [2] = molecular target: Bacterial urease (Bacteria, UniProt Q03284); assay: as §1; type: protein-complex assay; procedure, shortened: as §2
[3] = molecular target: Bacterial urease (Bacteria) (UniProt Q03282+Q03283+Q03284); assay: Potency index, ratio of acetohydroxamic acid IC50 to test compound IC50 for bacterial urease; type: protein-complex assay
Procedure, shortened: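 Spectrophotometric urease inhibition assay underlying the IC50s in the ratio, for test compounds and acetohydroxamic acid. Compound pre-incubated with urease (1 U/well) at 30 °C for 15 min. Urea (100 mM) was added and incubation continued at 30 °C. Phenol–nitroprusside and alkaline hypochlorite reagents were added, then 50 min at 30 °C. Ammonia was measured by the Weatherburn method, with absorbance change at 630 nm.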

Urease [4] = molecular target: T2, Urease (Canavalia ensiformis, UniProt P07374); assay: Inhibition of jack bean urease using urea as substrate preincubated for 15 mins followed by substrate addition and measured after 10 mins by ELISA; procedure, shortened: as §2
T2 sequence (P07374 whole entry): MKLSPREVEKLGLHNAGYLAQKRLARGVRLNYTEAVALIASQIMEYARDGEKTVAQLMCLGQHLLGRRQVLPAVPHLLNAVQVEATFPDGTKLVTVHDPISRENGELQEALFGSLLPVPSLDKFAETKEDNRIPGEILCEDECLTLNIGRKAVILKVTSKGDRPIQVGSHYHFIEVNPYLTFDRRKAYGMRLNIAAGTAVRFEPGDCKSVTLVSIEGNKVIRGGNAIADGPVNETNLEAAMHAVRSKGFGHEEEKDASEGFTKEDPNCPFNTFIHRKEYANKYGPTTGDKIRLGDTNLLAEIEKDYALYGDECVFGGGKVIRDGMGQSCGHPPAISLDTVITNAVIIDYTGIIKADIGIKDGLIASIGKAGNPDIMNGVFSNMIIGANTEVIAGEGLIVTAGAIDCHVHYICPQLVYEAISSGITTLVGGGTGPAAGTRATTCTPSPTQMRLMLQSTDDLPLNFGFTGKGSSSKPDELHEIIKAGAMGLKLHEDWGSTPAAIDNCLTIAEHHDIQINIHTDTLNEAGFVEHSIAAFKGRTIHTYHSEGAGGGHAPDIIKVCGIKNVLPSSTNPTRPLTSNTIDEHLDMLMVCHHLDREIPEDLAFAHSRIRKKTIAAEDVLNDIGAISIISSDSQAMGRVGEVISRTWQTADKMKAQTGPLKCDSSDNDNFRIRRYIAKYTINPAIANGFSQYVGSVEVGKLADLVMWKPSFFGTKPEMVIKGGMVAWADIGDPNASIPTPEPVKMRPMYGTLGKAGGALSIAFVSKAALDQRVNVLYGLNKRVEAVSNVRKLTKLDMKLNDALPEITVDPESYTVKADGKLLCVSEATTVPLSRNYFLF

Urease [5] = molecular target: T2, Urease; assay: Inhibition of jack bean urease assessed as reduction in ammonia production using urea as substrate after 30 mins by indophenol method; procedure, shortened: as §2

SMILES: COc1ccc(S(=O)(=O)NN=C(c2ccccc2)c2ccccc2)cc1
- IC50 (Bacterial urease [1]): Not Active

SMILES: O=[N+]([O-])c1cccc(S(=O)(=O)NN=C(c2ccccc2)c2ccccc2)c1
- IC50 (Bacterial urease [1]): Not Active

SMILES: COc1ccc(S(=O)(=O)N/N=C(\c2ccccc2)c2ccc(O)cc2)cc1
- IC50 (Bacterial urease [2]): 14.5 µM

SMILES: O=[N+]([O-])c1ccc(S(=O)(=O)N/N=C(\c2ccccc2)c2ccc(O)cc2)cc1
- IC50 (Bacterial urease [2]): 3.9 µM
- Ratio IC50 [3]: 10

SMILES: O=S(=O)(NN=C(c1ccccc1)c1ccccc1)c1ccc2ccccc2c1
- IC50 (Bacterial urease [1]): Not Active

SMILES: O=S(=O)(NN=C(c1ccccc1)c1ccccc1)c1ccc(Cl)cc1Cl
- IC50 (Bacterial urease [1]): Not Active

SMILES: CS(=O)(=O)N/N=C(\c1ccccc1)c1ccc(O)cc1
- IC50 (Bacterial urease [2]): 43.4 µM

SMILES: O=S(=O)(N/N=C(\c1ccccc1)c1ccc(O)cc1)c1cc(Cl)c(Cl)cc1Cl
- IC50 (Bacterial urease [2]): 57.9 µM

SMILES: O=S(=O)(N/N=C(\c1ccccc1)c1ccc(O)cc1)c1ccc(Cl)cc1Cl
- IC50 (Bacterial urease [2]): 18 µM

SMILES: O=[N+]([O-])c1cc(S(=O)(=O)NN=C(c2ccccc2)c2ccccc2)ccc1Cl
- IC50 (Bacterial urease [1]): Not Active

SMILES: CN(C)c1cccc2c(S(=O)(=O)N/N=C(\c3ccccc3)c3ccc(O)cc3)cccc12
- IC50 (Bacterial urease [2]): 5.7 µM

SMILES: O=S(=O)(N/N=C(\c1ccccc1)c1ccc(O)cc1)c1ccccc1
- IC50 (Bacterial urease [2]): 16.3 µM

SMILES: CC(=O)Nc1ccc(S(=O)(=O)Nc2ccc(Br)cc2)cc1
- IC50 (Urease [4]): 62.4 µM

SMILES: O=S(=O)(CCCl)N/N=C(\c1ccccc1)c1ccc(O)cc1
- IC50 (Bacterial urease [2]): 55 µM

SMILES: NS(=O)(=O)c1ccc(CCNC=C2C(=O)NC(=S)NC2=O)cc1
- IC50 (Urease [5]): 11.5 µM

SMILES: O=S(=O)(N/N=C(\c1ccccc1)c1ccc(O)cc1)c1cc(Cl)cc(Cl)c1O
- IC50 (Bacterial urease [2]): 4.97 µM

SMILES: CCCCS(=O)(=O)NN=C(c1ccccc1)c1ccccc1
- IC50 (Bacterial urease [1]): Not Active

SMILES: O=S(=O)(N/N=C(\c1ccccc1)c1ccc(O)cc1)c1ccccc1Cl
- IC50 (Bacterial urease [2]): 16.9 µM

SMILES: O=[N+]([O-])c1cccc(S(=O)(=O)NN=C(c2ccccc2)c2ccccc2)c1Cl
- IC50 (Bacterial urease [1]): Not Active

SMILES: COc1ccc(S(=O)(=O)NN=C(c2ccccc2)c2ccccc2)c(OC)c1
- IC50 (Bacterial urease [1]): Not Active

SMILES: O=[N+]([O-])c1cccc(S(=O)(=O)N/N=C(\c2ccccc2)c2ccc(O)cc2)c1
- IC50 (Bacterial urease [2]): 13.7 µM

SMILES: Cc1cc(S(=O)(=O)NN=C(c2ccccc2)c2ccccc2)c(C)cc1Cl
- IC50 (Bacterial urease [1]): Not Active

SMILES: O=[N+]([O-])c1ccc(NC(=S)N/N=C(\c2ccccc2)c2ccc(O)cc2)cc1
- IC50 (Urease [4]): 26.1 µM

SMILES: O=S(=O)(NN=C(c1ccccc1)c1ccccc1)c1ccccc1
- IC50 (Bacterial urease [1]): Not Active

SMILES: O=[N+]([O-])c1ccc(S(=O)(=O)NN=C(c2ccccc2)c2ccccc2)cc1
- IC50 (Bacterial urease [1]): Not Active

SMILES: O=S(=O)(NN=C(c1ccccc1)c1ccccc1)c1cc(Cl)cc(Cl)c1O
- IC50 (Bacterial urease [2]): 71.6 µM

SMILES: O=[N+]([O-])c1ccccc1S(=O)(=O)NN=C(c1ccccc1)c1ccccc1
- IC50 (Bacterial urease [1]): Not Active

SMILES: CN(C)c1cccc2c(S(=O)(=O)NN=C(c3ccccc3)c3ccccc3)cccc12
- IC50 (Bacterial urease [2]): 72.2 µM

SMILES: O=S(=O)(N/N=C(\c1ccccc1)c1ccc(O)cc1)c1cc(Cl)ccc1Cl
- IC50 (Bacterial urease [2]): 31.2 µM

SMILES: O=S(=O)(NN=C(c1ccccc1)c1ccccc1)c1ccc(Cl)cc1
- IC50 (Bacterial urease [2]): 66.1 µM

SMILES: Cc1ccc([N+](=O)[O-])cc1S(=O)(=O)NN=C(c1ccccc1)c1ccccc1
- IC50 (Bacterial urease [2]): 69 µM

SMILES: Oc1ccc(/C(=N/NC(=S)Nc2cccc(Br)c2)c2ccccc2)cc1
- IC50 (Urease [4]): 8.7 µM

SMILES: CC(=O)NO [ACETOHYDROXAMIC ACID]
- IC50 (Bacterial urease [2]): 29.2 µM

SMILES: O=S(=O)(NN=C(c1ccccc1)c1ccccc1)c1cc(Cl)c(Cl)cc1Cl
- IC50 (Bacterial urease [1]): Not Active

SMILES: O=[N+]([O-])c1ccc(S(=O)(=O)NN=C(c2ccccc2)c2ccccc2)c([N+](=O)[O-])c1
- IC50 (Bacterial urease [2]): 69 µM

SMILES: O=S(=O)(NN=C(c1ccccc1)c1ccccc1)c1ccccc1Cl
- IC50 (Bacterial urease [1]): Not Active
